Source: publication PMC3397136 (Amino Acids, 2011)
“And” between values parts separate entries of the source, which are not always exact repeats. Identical values can stand only once. Like-named read-outs stand apart in the source and are kept apart here. Positions of bridges follow the written chain, without caps; N, C: chain ends. No end group written: not given here.

What was measured:
strips of rat uterus [1] = assay type: cell-based; details: for anti-oxytocic potency, times less potent than the mother compound III: in vitro uterus test
How it was run: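 Wistar rats were brought into estrus by estrogen injection 48 h before use. After decapitation, uterine horns were cut longitudinally and mounted in an organ bath without Mg2+, and isometric contraction height was recorded. Oxytocin standard, with or without test compound, or test compound alone was dosed cumulatively in doubling concentrations at 1 min intervals until maximal response. Results are agonist IU/mg or antagonist pA2, using uteri from 3–5 rats, mean ± SEM.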

[2] = test system: conscious male rats (antidiuresis); assay: antidiuretic test on conscious male rats; assay type: in vivo, rat; details: for Antidiuretic IU/mg (200 min): level t1/2 200 min (in parentheses); for Antidiuretic IU/mg (200 min) / Antidiuretic IU/mg 60 min: s.c., AVP taken as 465 IU/mg; for antidiuretic activity (in words): rat, in vivo; for Antidiuretic IU/mg 60 min: threshold level t1/2 60 min; for Antidiuretic IU/mg: single value given, no level given
How it was run: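 Fasted (16 h) conscious male Wistar rats given a tap-water load of 4% body weight by stomach catheter. Test compound or saline was then injected s.c. (0.001–100 nmol/kg), and urine was collected for 5 h in metabolic cages. The half-excretion time t1/2 was plotted against dose. […] Groups were 4–5 rats, with 2–3 independent days per dose.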

[3] = test system: arterial blood pressure (pressor response to AVP); assay: vasopressor test in phenoxybenzamine-treated male rats under urethane anesthesia; assay type: in vivo, rat; details: for Pressor pA2 (antagonist) / pressor activity (in words): rat; for Pressor pA2 (antagonist): i.v., antagonist 1 min before AVP; for pressor activity (in words): in vivo; for Pressor IU/mg or pA2 (0 = no activity): 0 means no activity up to the dose of 0.15 mg/kg of experimental animal
How it was run: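 Male Wistar rats were pretreated with phenoxybenzamine and anesthetized with urethane, and arterial blood pressure was recorded. AVP standard was given as single femoral-vein injections to build dose–response curves with and without antagonist, which was given 1 min earlier. Results are IU/mg for agonists or pA2 for antagonists, with distribution volume taken as 67 ml/kg. Inactivity means no response up to 0.15 mg/kg. 3–5 experiments, mean ± SEM.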

strips of rat uterus [4] = details: cited from earlier work
[5] = test system: arterial blood pressure (pressor response to AVP); details: cited from earlier work
[6] = test system: conscious male rats (antidiuresis); details: cited from earlier work; for Antidiuretic IU/mg: single value, ref Lebl (1987); for Antidiuretic IU/mg (200 min): 200 min level; for Antidiuretic IU/mg 60 min: threshold level 60 min
[7] = rat uterus strips, no Mg2+, average ± SEM, n = 3–5
[8] = ref Melin et al. (1986), Manning et al. (1995)

In the case of [Cpa^1,cis-Apc^2]AVP [VII], the “Uterotonic in vitro no Mg2+ pA2 (anti-oxytocic)” value (strips of rat uterus [1]; [7]) is reported as “pA2 = 7.85 + 0.14”, the “Antidiuretic IU/mg (200 min)” value [2] is reported as 1 IU/mg and the “antidiuretic activity (in words)” value [2] is reported as “negligible”. For the same substance, the “Antidiuretic IU/mg 60 min” value [2] was 0.05 IU/mg, the “Pressor pA2 (antagonist)” value [3] was “pA2 ~ 6.2” and the “pressor activity (in words)” value [3] was “weak and low antagonistic activity”.

For [Cpa^1,Acc^2]AVP, the “Uterotonic in vitro no Mg2+ pA2” value (strips of rat uterus [4]; ref Jastrzębska et al. (2003)) is given as 7.33.

With Aca[cis-Apc^2,Val^4]AVP [VIII] the “Antidiuretic IU/mg (200 min)” value [2] was under 0.5 IU/mg, the “Antidiuretic IU/mg 60 min” value [2] was under 0.01 IU/mg and the “Pressor IU/mg or pA2 (0 = no activity)” value [3] was 0. The “pressor activity (in words)” value [3] was “eliminated its effect on blood pressure”.

For Aba[cis-Apc^2,Val^4]AVP [XI], the “anti-oxytocic potency, times less potent than the mother compound III” value (strips of rat uterus [1]) was about 10 times, the “Antidiuretic IU/mg” value [2] was 0 IU/mg and the “Pressor IU/mg or pA2 (0 = no activity)” value [3] was 0. The “pressor activity (in words)” value [3] was “eliminated its effect on blood pressure”.

In the case of [Mpa^1,cis-Apc^2,D-Arg^8]VP [VI], the “Antidiuretic IU/mg (200 min)” value [2] is reported as 1,000 IU/mg, the “Antidiuretic IU/mg 60 min” value [2] is reported as 5 IU/mg and the “Pressor pA2 (antagonist)” value [3] is reported as “pA2 ~ 7.1”.

For [Mpa^1]OT, the “Pressor IU/mg” value ([5]; ref Lebl (1987)) is given as 1.44 IU/mg, the “Antidiuretic IU/mg” value [6] is given as 19 IU/mg and the “Uterotonic in vitro no Mg2+ IU/mg” value (strips of rat uterus [4]; ref Lebl (1987)) is given as 803 IU/mg.

In the case of Hba[cis-Apc^2,Val^4]AVP [X], the “anti-oxytocic potency, times less potent than the mother compound III” value (strips of rat uterus [1]) is reported as “about 4 times”, the “Antidiuretic IU/mg (200 min)” value [2] is reported as under 0.5 IU/mg and the “Antidiuretic IU/mg 60 min” value [2] is reported as under 0.01 IU/mg.

With [cis-Apc^2,D-Arg^8]VP the “Antidiuretic IU/mg (200 min)” value [2] was 200 IU/mg, the “antidiuretic activity (in words)” value [2] was “negligible” and the “antidiuretic potency relative to AVP” value ([2]; t1/2 level of 200 min) was “about 43%”. The “Antidiuretic IU/mg 60 min” value [2] was 1 IU/mg and the “Pressor pA2 (antagonist)” value [3] was “pA2 ~ 7.1”.

For d[D-Tyr(Et)^2,Thr^4]OVT [Atosiban], the “Pressor pA2” value [5, 8] is listed as “pA2 = 6.14 ± 0.02”, the “Antidiuretic pA2” value [6, 8] is listed as “pA2 = 5.9” and the “Uterotonic in vitro no Mg2+ pA2” value (strips of rat uterus [4]; [8]) is listed as 7.71 and 7.71 ± 0.05.

With [cis-Apc^2]OT [XII] the “Uterotonic in vitro no Mg2+ pA2 (anti-oxytocic)” value (strips of rat uterus [1]; [7]) was “pA2 = 7.89 + 0.07”, the “Pressor pA2 (antagonist)” value [3] was “pA2 ~ 5.75” and the “pressor activity (in words)” value [3] was “weak”.

With [Cpa^1,cis-Apc^2]OT [XIV] the “Uterotonic in vitro no Mg2+ pA2 (anti-oxytocic)” value (strips of rat uterus [1]; [7]) was “pA2 = 7.97 + 0.24” and the “Pressor pA2 (antagonist)” value [3] was “pA2 ~ 6.73”.

In the case of [Acc^2,Val^4]AVP, the “Pressor IU/mg” value ([5]; ref Kowalczyk et al. (2004)) is given as 0.9 ± 0.30 IU/mg, the “Antidiuretic IU/mg (200 min)” value ([6]; ref Kowalczyk et al. (2004)) is given as 23,000 IU/mg and the “Antidiuretic IU/mg 60 min” value ([6]; ref Kowalczyk et al. (2004)) is given as 2,300 IU/mg. For the same substance, the “Uterotonic in vitro no Mg2+ pA2” value (strips of rat uterus [4]; ref Kowalczyk et al. (2004)) was “pA2 = 6.9”.

In the case of oxytocin [OT], the “Pressor IU/mg” value ([5]; ref Lebl (1987)) is given as 5 IU/mg, the “Antidiuretic IU/mg” value [6] is given as 5 IU/mg and the “Uterotonic in vitro no Mg2+ IU/mg” value (strips of rat uterus [4]; ref Lebl (1987)) is given as 450 IU/mg.

In the case of [Acc^2]AVP, the “Pressor IU/mg” value ([5]; ref Jastrzębska et al. (2003)) is given as 56.6 IU/mg, the “Antidiuretic IU/mg (200 min)” value ([6]; ref Jastrzębska et al. (2003)) is given as ~9,300 IU/mg and the “Antidiuretic IU/mg 60 min” value ([6]; ref Jastrzębska et al. (2003)) is given as 750–900 IU/mg. For the same substance, the “Uterotonic in vitro no Mg2+ pA2” value (strips of rat uterus [4]; ref Jastrzębska et al. (2003)) was “pA2 ~ 5.6”.

For “arginine vasopressin (CYFQNCPRG-NH2; disulfide 1-6; UniProt P01185 20-28, looked up) [AVP]”, the “Pressor IU/mg” value ([5]; ref Lebl (1987)) is listed as 412 IU/mg, the “Antidiuretic IU/mg” value [6] is listed as 465 IU/mg and the “Uterotonic in vitro no Mg2+ IU/mg” value (strips of rat uterus [4]; ref Lebl (1987)) is listed as 17 IU/mg.

With [Mpa^1,cis-Apc^2]OT [XIII] the “Uterotonic in vitro no Mg2+ pA2 (anti-oxytocic)” value (strips of rat uterus [1]; [7]) was “pA2 = 8.11 + 0.18”, the “Uterotonic in vitro no Mg2+ pA2 (anti-oxytocic)” value (strips of rat uterus [1]; rat uterus strips, no Mg2+, average ± SEM, n = 3–5, listed as [Mpa^1,cis-Apc^2]OT) was 8.11 and the “antidiuretic activity (in words)” value [2] was “inactive”. For the same substance, the “Antidiuretic IU/mg” value [2] was 0 IU/mg and the “Pressor pA2 (antagonist)” value [3] was “pA2 ~ 6.0”.

For [Mpa^1,Acc^2]AVP, the “Pressor IU/mg” value ([5]; ref Kowalczyk et al. (2004)) is given as 17.2 ± 0.8 IU/mg, the “Antidiuretic IU/mg (200 min)” value ([6]; ref Kowalczyk et al. (2004)) is given as 50,000 IU/mg and the “Antidiuretic IU/mg 60 min” value ([6]; ref Kowalczyk et al. (2004)) is given as 4,500 IU/mg. The “Uterotonic in vitro no Mg2+ pA2” value (strips of rat uterus [4]; ref Kowalczyk et al. (2004)) was about 5.6 and the “Uterotonic in vitro no Mg2+ IU/mg” value (strips of rat uterus [4]; value in parentheses, ref Kowalczyk et al. (2004)) was 0.7 IU/mg.

In the case of t-Bba[cis-Apc^2,Val^4]AVP [IX], the “Uterotonic in vitro no Mg2+ IU/mg (agonist)” value (strips of rat uterus [1]; [7]) is reported as 10.1 ± 3.8 IU/mg and 10.1 + 3.8 IU/mg, the “Antidiuretic IU/mg (200 min)” value [2] is reported as under 0.5 IU/mg and the “Antidiuretic IU/mg 60 min” value [2] is reported as under 0.01 IU/mg. For the same substance, the “Pressor IU/mg or pA2 (0 = no activity)” value [3] was 0 and the “pressor activity (in words)” value [3] was “eliminated its effect on blood pressure”.
